In the EternaBench riboswitch data:

Tested on: MS2 coat protein
Experiment: apparent Kd, MS2 coat protein; higher = weaker binding; RNA-MaP array
In short: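 In Tris-HCl pH 7.5 buffer with KCl, MgCl2, BSA, DTT, tRNA and Tween20, with or without input ligand, fluorescently labeled MS2 coat protein at 1.5 nM to 3 μM was incubated at room temperature with designed RNAs. The RNAs had been transcribed on an Illumina sequencing chip from sequenced DNA templates, and incubation ran 0.8–1.5 h at the lowest to 10–20 min at the highest concentrations. Apparent Kd is the median of binding-curve fits for individual clusters. Designs measured on fewer than 10 clusters were excluded.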

[1] = designed as: OFF switch for flavin mononucleotide, no ligand
[2] = ligand present: flavin mononucleotide, designed as: OFF switch for flavin mononucleotide
[3] = designed as: ON switch for flavin mononucleotide, no ligand
[4] = ligand present: flavin mononucleotide, designed as: ON switch for flavin mononucleotide
[5] = designed as: ON switch for theophylline, no ligand
[6] = ligand present: theophylline, designed as: ON switch for theophylline

Sequence: UACCGAGGGACAGGAUAUUGAGCAUGCCUCGCCCAAGAAGGGUCUUCUGGAGUGACUUAUAACAUGAGGAUCACCCAUGUGAUC
- apparent Kd [1]: 410 nM
- apparent Kd [2]: 262 nM

Sequence: UACCUUAUUGUUAGGAUAUGCAGAUACAAAGGUGAGCAGAAGGAACAUGAGGAUCACCCAUGUAAAAUAAUAAA
- apparent Kd [1]: 16.6 nM
- apparent Kd [2]: 48 nM

Sequence: UACUGUCUAACGGCCGCCACUCAGUCUCGGUUGAUUAUCUUAAGUGACAUGAGGAUCACCCAUGUGAGGACCGGGUUGUGCAUAA
- apparent Kd (designed as: OFF switch for tryptophan, no ligand): 76 nM
- apparent Kd (ligand present: tryptophan, designed as: OFF switch for tryptophan): 136 nM

Sequence: UAGAUAAGAAUCAAGGAUAUGAAAAGGCACACAUGAGGAUCACCCAUGUCAAGCACAAAAUGACGUCAGAAGGUGAUAAGCAGCAA
- apparent Kd [3]: 57.6 nM
- apparent Kd [4]: 35 nM

Sequence: UAGGAUCAAGUAGGAUAUGUAGAACGGCUUUGUACAGAAGGACUAGUACAUGAGGAUCACCCAUGUUAGGGUACCUCUAAGGCA
- apparent Kd [2]: 198 nM

Sequence: UAGUACCAAGUGAGGAUAUCUAAAGUCUAUGAAAGAGAGAAGGCACAUGAGGAUCACCCAUGUAACUAGGUGGG
- apparent Kd [1]: 152 nM
- apparent Kd [2]: 162 nM

Sequence: UAUAUGAAGGGAGGAUAUGACCGAGAGUAAAUGUCAGAAGGCCCGUUUCUUCACCAACGUCCGGUACAUGAGGAUCACCCAUGU
- apparent Kd [3]: 11.3 nM
- apparent Kd [4]: 8.86 nM

Sequence: UAUUAACAAGGAUAUACAUGAGGAUCACCCAUGUGAAACUAUUUUAUAAUAACAACAAGUAGAAGGAGUUAAAA
- apparent Kd [1]: 13.2 nM
- apparent Kd [2]: 10.8 nM

Sequence: UAUUCUGACACAGAUACCAGUCAAUUCCGUGGCAAGUGCUACAUGAGGAUCACCCAUGUCGACCCUUGGCAGCUGAAGAGAUACA
- apparent Kd (designed as: OFF switch for theophylline, no ligand): 12.1 nM
- apparent Kd (ligand present: theophylline, designed as: OFF switch for theophylline): 14.1 nM

Sequence: UCACAGUCCCAGAAGGCCUUGUCAGAUUCAUAAGGAGGAUAUGGAUUACAUGAGGAUCACCCAUGUGAAUACUUACAGAGCAAC
- apparent Kd [3]: 79.3 nM
- apparent Kd [4]: 15.4 nM

Sequence: UCACUCCUGAUGGAUACCAGUUACUAACGCAACAUGAGGAUCACCCAUGUGAACACUCAGAACCCUUGGCAGCCAGGAGAACGAA
- apparent Kd [5]: 48.2 nM
- apparent Kd [6]: 25.5 nM

Sequence: UCAGAAAGAUAGGACCUACAUGAGGAUCACCCAUGUUGCUGUAGAAGGUGCCGUGCCAUCGUGAGCAAGGAUAUACCGAUAUGG
- apparent Kd [1]: 22.6 nM
- apparent Kd [2]: 15.8 nM

Sequence: UCCACACAUGAGGAUCACCCAUGUUGACAUUAUUGAGGAUAUCGGAGUGAAGGUUCGGUUCGAGAAGGCAACCAGA
- apparent Kd [3]: 19.8 nM
- apparent Kd [4]: 14.8 nM

Sequence: UCCACACGUCAGAAGGAUGUAUCUACAAUUUUCAUAGGAUAUGACCAUGGAGAUGAUUCCACAUGAGGAUCACCCAUGUCUGCU
- apparent Kd [1]: 288 nM
- apparent Kd [2]: 239 nM

Sequence: UCGGACCGAGGAUAUACAGUUCGUGAAGGUAAGAUACACAGACAUGAGGAUCACCCAUGUAGAAGGCGGAGUCC
- apparent Kd [1]: 12.1 nM
- apparent Kd [2]: 15.6 nM

Sequence: UCGUAGAUAGUAGGAUAUAAGGCCCUAGAGCAUUUAGAAGGACUUUUGAGACUAACAUGAGGAUCACCCAUGUUUCGCACAUGG
- apparent Kd [3]: 297 nM
- apparent Kd [4]: 171 nM

Sequence: UGACCAUGCGAGAAGGCGUACAUGAGGAUCACCCAUGUUCGUAGAACAAUCGGGUAAGCAUGGCACGAGGAUAUCGCCAAUGCC
- apparent Kd [1]: 23.1 nM
- apparent Kd [2]: 93.6 nM

Sequence: UGACCGUUAAUAGGAUAUGUUCUCUUCCACAUGAGGAUCACCCAUGUAAACUAUUGUGAAACUGGACAGAAGGAUUAAACAUUG
- apparent Kd [1]: 17.1 nM
- apparent Kd [2]: 14.1 nM

Sequence: UGCAAAUGAUGAGAUACCAGUUCAGUUAAAUACAUGAGGAUCACCCAUGUCAGGGAACUCAACCCUUGGCAGCUCGAUGCACUCA
- apparent Kd [5]: 56.2 nM
- apparent Kd [6]: 14.9 nM

Sequence: UGCGUGGGAAAGAAGGCGUCCGAAUUGUGGCCACGAGGAUAUUUCCGGCGCACAUGAGGAUCACCCAUGUUCAGCUGGUAGCGU
- apparent Kd [3]: 32.5 nM
- apparent Kd [4]: 22.1 nM

Sequence: UUAACAUGAGGAUCACCCAUGUGAAGCCGGCGAUGAAUAGUACAGGAUAUCGAAUACCGCCUAGACGAGAAGGGUAUCAAUCGG
- apparent Kd [3]: 14.2 nM
- apparent Kd [4]: 12.7 nM

Sequence: UUAGUACUAGGAUAUACGAUGGAAAGGAGAGCCUUACAAAUACAUGAGGAUCACCCAUGUAGAAGGAGUUGCCA
- apparent Kd [1]: 6.27 nM
- apparent Kd [2]: 5.93 nM

Sequence: UUAUAAGCACCUGAUACCAGUAUGAACCCGUACAUGAGGAUCACCCAUGUUAAUUUCUAUUACCCUUGGCAGCAGCCUUUUUCCU
- apparent Kd [5]: 19.4 nM
- apparent Kd [6]: 17.6 nM

Sequence: UUCUACAUGAGGAUCACCCAUGUCCCUGGGACCCUUGCAUCCAGAAGGCACGACUAGAUGGUGUGUGAGGAUAUGGAGGCGCUU
- apparent Kd [1]: 162 nM
- apparent Kd [2]: 144 nM

Sequence: UUCUUACAUGAGGAUCACCCAUGUUCUGAUAGAGCAGGAUAUGAUGGUUAGAAGUAGAAAUCAGAAGGGCUCCAUG
- apparent Kd [3]: 100 nM
- apparent Kd [4]: 19.8 nM

Sequence: UUGUGGGCGCUUCAGGAUAUCGCAAAAGAAACAUGAGGAUCACCCAUGUGGCCGAAGCAACUGGGCGAGAAGGGAAAGGCCCGAAG
- apparent Kd [3]: 17.3 nM
- apparent Kd [4]: 14.1 nM

Sequence: UUUAACACCGGCAAGGAUAUUCUACAAAGAACAUGAGGAUCACCCAUGUCAACAAUCUACAUCACGAAGAAGGUGCAUCGGAUUAA
- apparent Kd [3]: 17.4 nM
- apparent Kd [4]: 9.95 nM
